Test results from paper PMC6448596 (Cell reports, 2019).

Key:
[1] = tested on: WDR5; assay: Surface plasmon resonance direct affinity measurement; assay type: binding, Human
Procedure, shortened: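 Enhanced SPR (eSPR) was run externally using purified WDR5 supplied by the authors. Test compounds were prepared as 30 mM DMSO stock solutions.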

[2] = tested on: MV4:11 cells; assay: Cell cycle analysis; assay type: cell-based, human; conditions: 2 μM, up to 6 days
Procedure, shortened: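 1 million cells were fixed dropwise in ice-cold 70% ethanol (≥2 h, […]) and stained with PI (10 μg/mL) plus RNase for 20 min at RT in the dark. Flow: ≥10,000 events, doublets excluded. Three biological replicates, SEM.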

[3] = tested on: gamma-H2AX in MV4:11 cells; assay: gamma-H2AX immunofluorescence, DNA damage; assay type: cell-based, human; conditions: MV4:11, 4 µM
Procedure, shortened: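 Cells were cytospun onto slides (100,000 cells, 800 rpm, 3 min) and immunostained for γ-H2AX. Mean nuclear γ-H2AX signal was quantified and compared with DMSO by one-way ANOVA with Dunnett's test.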

[4] = tested on: gene expression in MV4:11 cells; assay: RNA-Seq; assay type: cell-based, human; conditions: overlap of RNA-seq and WDR5 ChIP-seq, MV4:11
[5] = tested on: HL60 cells; assay: Proliferation assay; assay type: cell-based; conditions: Homo sapiens, HL-60, 72 h
Procedure, shortened: (§1)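 CellTiter-Glo, 5,000 cells/well. Cells received 0.1% DMSO or at least five two-fold dilutions of test compound (top 50 μM, final DMSO 0.1%), in triplicate wells and ≥2 biological replicates, for 72 h at 37°C. Reagent was added after equilibration to RT, with 30 min dark incubation before luminescence. Signals were normalized to DMSO wells and GI50 obtained by curve fitting. Curve error bars are SEM.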

[6] = tested on: p53 turnover in MV4:11 cells; assay: Cycloheximide; assay type: cell-based, human; conditions: MV4:11, 2 μM, 24 h before CHX
Procedure, shortened: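 Before the cycloheximide chase, MV4:11 cells were pretreated 24 h with 2 μM test compound, 2 μM Nutlin-3 as comparator, or DMSO only. p53 was then followed by immunoblot.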

[7] = tested on: NOMO-1 cells; assay: Proliferation assay; assay type: cell-based; conditions: Homo sapiens, NOMO-1, 72 h
Procedure, shortened: as §1

[8] = tested on: NPM1 localisation in MV4:11 cells; assay: Nucleophosmin; assay type: cell-based, human; conditions: MV4:11, 4 μM, 3 days
Procedure, shortened: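 Cells were cytospun onto slides (100,000 cells, 800 rpm, 3 min) and immunostained for NPM. The per-cell nucleolar-to-nucleoplasmic NPM ratio was quantified from two biological replicates (SD). One-way ANOVA with Dunnett's test versus DMSO.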

[9] = tested on: protein synthesis in MV4:11 cells; assay: Relative protein synthesis rates; assay type: cell-based, human; conditions: MV4:11, 2 μM
Procedure, shortened: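 Cycloheximide 30 min before OPP served as positive control; an OPP-free sample set background. Alexa647 signal was read by flow (≥10,000 events, doublets excluded). Biological triplicate, SEM.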

[10] = tested on: MONO-Mac-6 cells; assay: Proliferation assay; assay type: cell-based; conditions: Homo sapiens, MONO-MAC-6, 72 h
Procedure, shortened: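 MONO-MAC-6 cells were maintained in RPMI with 10% FBS, non-essential amino acids and OPI supplement. CellTiter-Glo used 5,000 cells/well and ≥5 two-fold dilutions from 50 μM (0.1% DMSO final), in triplicate wells with ≥2 biological replicates, over 72 h at 37°C.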

[11] = tested on: Molm13 clones CRISPR-targeted with EGFP or p53 gRNA; assay: Proliferation assay in CRISPR-targeted Molm13 clones; assay type: cell-based; conditions: Homo sapiens, MOLM-13, 72 h, Molm13 clone 2p (p53 gRNA), 3-day treatment
[12] = molecular target: WDR5 (Homo sapiens, UniProt P61964); assay: ChIP-Seq of WDR5; assay type: cell-based; conditions: MV4:11, 2 μM, 4 h
Procedure, shortened: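 MV4:11 cells at 10^6/ml were treated 4 h with 2 μM test compound, negative control or 0.1% DMSO. Cells were concentrated to 4 × 10^6/ml in PBS, fixed in 1% formaldehyde for 10 min at RT and quenched with 125 mM glycine. They were lysed in 1% SDS FA buffer. Sheared chromatin was diluted to 0.1% SDS and immunoprecipitated overnight at 4°C with anti-WDR5 (D9E1I or 429A) or IgG on BSA-blocked protein-A agarose. Peaks were compared by normalized average read counts.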

[13] = tested on: MV4:11 cells; assay: Proliferation assay; assay type: cell-based, human; conditions: MV4:11, 3 days, mean with SEM
Procedure, shortened: as §1

- GI50 [5]: 14.8 ± 1.1 µM
- GI50 [11]: 18 µM
- GI50 ([13]; Homo sapiens, MV4-11, 72 h): 2 µM
- GI50 [13]: 3.2 ± 0.213 µM
SMILES: Cc1nc(F)ccc1-c1cc(Cn2ccn(C)c2=N)cc(C(=O)NCc2ccc(Cl)c(Cl)c2)c1 [Compound C6, N-(3,4-Dichlorobenzyl)-3-(6-fluoro-2-methylpyridin-3-yl)-5-((2-imino-3-methyl-2,3-dihydro-1H-imidazol-1-yl)methyl)benzamide]
- SPR affinity for WDR5 relative to values calculated by TR-FRET [1]: ≤ 2 fold
- cell-cycle distribution, sub-G1 DNA content [2]: time-dependent increase in cells with a sub-G1 DNA content
- DNA damage response, accumulation of γ-H2AX foci [3]: does not induce a robust DNA damage response
- number of WDR5-bound genes induced [4]: 1
- number of WDR5-bound genes repressed [4]: 59
- p53 turnover in CHX chase [6]: no detectable effects on p53 turnover
- GI50 [7]: > 50 µM
- NPM1 distribution, nucleolar stress [8]: redistribution of nucleophosmin (NPM1) from the nucleolus to the nucleoplasm
- OPP incorporation ([9]; 1 day): measurable reduction in OPP incorporation
- OPP incorporation ([9]; 6 days): roughly half of the cells in the C6-treated population incorporated OPP at levels similar to those of cells treated with CHX
- GI50 [10]: 31.7 ± 2.32 µM
- WDR5 binding events on chromatin [12]: robust decrease in all detectable WDR5 binding events
